Reference: ChEMBL document CHEMBL1671710, “Different classes of antibiotics differentially influence shiga toxin production” (2010)
Converted amounts (≈) assume the structure as drawn. The source made the active and inactive calls. The rule behind the calls is not given here.

Tests used:
Escherichia coli [1] = experiment: Antimicrobial activity against Escherichia coli C600::H19B in logarithmic phase encoding Stx-1 gene by broth macrodilution assay
Escherichia coli [2] = experiment: Antimicrobial activity against Escherichia coli O157:H7 PT-40 in logarithmic phase encoding Stx-2 gene by broth macrodilution assay; type: functional
Escherichia coli [3] = experiment: microbe, parasite or virus in culture; conditions: C600::933W
Escherichia coli [4] = experiment: Antimicrobial activity against Escherichia coli C600::H19B in stationary phase encoding Stx-1 gene by broth macrodilution assay
Escherichia coli [5] = experiment: Antimicrobial activity against Escherichia coli O157:H7 PT-32 in logarithmic phase encoding Stx-1 and Stx-2 gene by broth macrodilution assay
Escherichia coli [6] = experiment: Antimicrobial activity against Escherichia coli O157:H7 PT-32 in stationary phase encoding Stx-1 and Stx-2 gene by broth macrodilution assay; type: functional
Summary of the method: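 Overnight MH-broth cultures (stationary phase) were diluted 1:1,000, then 1:200. 1 ml was mixed with 1.0 ml of antibiotic in MH broth, with trimethoprim:sulfamethoxazole at 1:5, and held overnight at 37°C with rotary aeration. MIC judged visually, corresponding to ∼10^7 CFU/ml.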

Escherichia coli [7] = experiment: Antimicrobial activity against Escherichia coli O157:H7 PT-40 in stationary phase encoding Stx-2 gene by broth macrodilution assay
Escherichia coli [8] = experiment: Antimicrobial activity against Escherichia coli C600::933W in logarithmic phase encoding Stx-2 gene by broth macrodilution assay; type: functional
Escherichia coli [9] = experiment: Antimicrobial activity against Escherichia coli O157:H7 185 encoding stx gene by broth microdilution method; type: functional, organism-based

Molecule | MIC (Escherichia coli [1]) [µg/mL] | MIC (Escherichia coli [2]) [µg/mL] | MIC (Escherichia coli [3]) [µg/mL] | MIC (Escherichia coli [4]) [µg/mL] | MIC (Escherichia coli [5]) [µg/mL] | MIC (Escherichia coli [6]) [µg/mL] | MIC (Escherichia coli [7]) [µg/mL] | MIC (Escherichia coli [8]) [µg/mL] | Activity (Escherichia coli [9])
CO/N=C(\C(=O)N[C@@H]1C(=O)N2C(C(=O)O)=C(CSc3nc(=O)c(O)nn3C)CS[C@H]12)c1csc(N)n1 [CEFTRIAXONE] | 0.03 (≈ 0.0541 µM) | 0.06 (≈ 0.108 µM) | 0.03 (≈ 0.0541 µM) | 0.06 (≈ 0.108 µM) | 0.03 (≈ 0.0541 µM) | 0.03 (≈ 0.0541 µM) | 0.06 (≈ 0.108 µM) | 0.03 (≈ 0.0541 µM) | –
CO[C@H]1/C=C/O[C@@]2(C)Oc3c(C)c(O)c4c(O)c(c(/C=N/N5CCN(C)CC5)c(O)c4c3C2=O)NC(=O)/C(C)=C\C=C\[C@H](C)[C@H](O)[C@@H](C)[C@@H](O)[C@@H](C)[C@H](OC(C)=O)[C@@H]1C [RIFAMPIN] | 4 (≈ 4.86 µM) | 4 (≈ 4.86 µM) | 8 (≈ 9.72 µM) | 16 (≈ 19.4 µM) | 4 (≈ 4.86 µM) | 2 (≈ 2.43 µM) | 16 (≈ 19.4 µM) | 8 (≈ 9.72 µM) | –
C[C@@H]1O[C@@H]1P(=O)(O)O [FOSFOMYCIN] | 2 (≈ 14.5 µM) | 16 (≈ 116 µM) | 2 (≈ 14.5 µM) | 0.5 (≈ 3.62 µM) | 16 (≈ 116 µM) | 16 (≈ 116 µM) | 16 (≈ 116 µM) | 2 (≈ 14.5 µM) | –
GENTAMICIN | – | 0.25 | – | – | – | 0.25 | – | 0.25 | –
CC1(C)S[C@@H]2[C@H](NC(=O)[C@H](N)c3ccccc3)C(=O)N2[C@H]1C(=O)O [AMPICILLIN] | 4 (≈ 11.4 µM) | – | 8 (≈ 22.9 µM) | 8 (≈ 22.9 µM) | – | 4 (≈ 11.4 µM) | 8 (≈ 22.9 µM) | – | Active
C[C@H]1c2cccc(O)c2C(=O)C2=C(O)[C@]3(O)C(=O)C(C(N)=O)=C(O)[C@@H](N(C)C)[C@@H]3[C@@H](O)[C@@H]21.O [DOXYCYCLINE] | 0.25 | 1 | 1 | 0.5 | 1 | 0.5 | 1 | 0.5 | Active
Cc1cc(NS(=O)(=O)c2ccc(N)cc2)no1 [SULFAMETHOXAZOLE] | 0.004 (≈ 0.0158 µM) | 0.13 (≈ 0.513 µM) | 0.03 (≈ 0.118 µM) | 0.03 (≈ 0.118 µM) | 0.13 (≈ 0.513 µM) | 0.13 (≈ 0.513 µM) | 0.13 (≈ 0.513 µM) | 0.01 (≈ 0.0395 µM) | –
CC[C@H]1OC(=O)[C@H](C)[C@@H](O[C@H]2C[C@@](C)(OC)[C@@H](O)[C@H](C)O2)[C@H](C)[C@@H](O[C@@H]2O[C@H](C)C[C@H](N(C)C)[C@H]2O)[C@](C)(O)C[C@@H](C)CN(C)[C@H](C)[C@@H](O)[C@]1(C)O [AZITHROMYCIN] | 2 (≈ 2.67 µM) | 4 (≈ 5.34 µM) | 2 (≈ 2.67 µM) | 2 (≈ 2.67 µM) | 2.6 (≈ 3.47 µM) | 2.6 (≈ 3.47 µM) | 2.6 (≈ 3.47 µM) | 2 (≈ 2.67 µM) | –
